Source: PubChem BioAssay AID651651 (Broad Institute, 2012)
A number with no mark means an inactive call.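 The calls were made as follows: active = signal-lowering compounds whose fitted half-effect concentration is no more than twice the top tested dose; inconclusive = flat curve with 30 to 70% inhibition, or poor fit; inactive = the rest.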

assay: quencher artefacts in RAD54 branch migration readout – biochemical, Cy5 label, cherry-picked samples, artefact control for RAD54 inhibitor project, dose response (AID 651651); settings: Cy5 DNA fluorescence quench counter-screen; series mostly up to 50 µM; activity change, negative = inhibition: at the top concentration
How it was run: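 Test system: human RAD54 enzyme; Amount: 30 nM RAD54 in the enzyme mix; Medium: 25 mM Tris pH 7.5, 3 mM MgCl2, 2 mM ATP; Measured by: Cy5 fluorescence; Times: 60 min reaction at room temperature after substrate addition; Doses: pinned compound dose series, 10 mM stock solutions.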

Row | SMILES | activity change, negative = inhibition
1 | CN(C)c1ccc2c(c1)[C@@H]1C[C@@H](CC(=O)NCCN3CCCCC3)O[C@H](CO)[C@@H]1O2 | -12.3%
2 | COc1ccc(CN(C)C[C@@H]2Oc3ccc(NC(=O)Nc4ccc(OC)cc4)cc3C(=O)N([C@H](C)CO)C[C@H]2C)cc1 | -7.79%
3 | C[C@H](NC(=O)C[C@H]1C[C@H]2c3cc(NC(=O)c4cccnc4)ccc3O[C@H]2[C@@H](CO)O1)c1ccccc1 | -2.79%
4 | COc1ccc(CN(C)C[C@@H]2Oc3ccc(NC(=O)Nc4c(C)noc4C)cc3C(=O)N([C@H](C)CO)C[C@H]2C)cc1 | 1.69%
5 | COc1ccc(CN(C)C[C@@H]2Oc3ccc(NC(=O)Nc4ccccc4)cc3C(=O)N([C@H](C)CO)C[C@H]2C)cc1 | -5.83%
6 | COc1ccc(-c2ccc3c(c2)[C@H]2[C@H](CCN2C(=O)Cc2cccnc2)[C@H](CO)N3C)cc1 | -12.9%
7 | COc1ccc(S(=O)(=O)N(C)C[C@@H]2Oc3ccc(NC(=O)Nc4ccc5c(c4)OCO5)cc3C(=O)N([C@H](C)CO)C[C@H]2C)cc1 | -2.96%
8 | COc1ccc(C#Cc2ccc([C@H]3[C@@H](CO)N4CCCCN(C(=O)Nc5cccc(F)c5)C[C@H]34)cc2)cc1 | -11.1%
9 | COc1ccc(S(=O)(=O)N(C)C[C@@H]2Oc3ccc(NC(=O)Nc4c(C)noc4C)cc3CC(=O)N([C@@H](C)CO)C[C@@H]2C)cc1 | -4.66%
10 | COc1ccc(S(=O)(=O)N(C)C[C@@H]2Oc3ccc(NC(=O)NC(C)C)cc3CC(=O)N([C@@H](C)CO)C[C@@H]2C)cc1 | 6.96%
11 | O=C(NC1CCC1)[C@@H]1[C@@H](CO)[C@@H]2Cn3c(ccc(-c4ccc(F)cc4)c3=O)[C@@H]2N1Cc1ccccn1 | -5.69%
12 | C/C=C/c1ccc([C@@H]2[C@@H](CO)N3CCCCN(C(=O)Nc4ccc(F)cc4)C[C@H]23)cc1 | -8.63%
13 | Cc1noc(C)c1NC(=O)Nc1ccc2c(c1)C(=O)N([C@@H](C)CO)C[C@@H](C)[C@H](CN(C)C(=O)Nc1cccc3ccccc13)O2 | 1.39%
14 | COc1ccc(S(=O)(=O)N(C)C[C@@H]2Oc3ccc(NC(=O)Nc4ccccc4)cc3CC(=O)N([C@@H](C)CO)C[C@@H]2C)cc1 | 4.69%
15 | C[C@H]1CCCCO[C@@H](CN(C)C(=O)Nc2ccc3c(c2)OCO3)[C@@H](C)CN([C@@H](C)CO)C(=O)c2cc(NC(=O)Nc3ccc(C(F)(F)F)cc3)ccc2O1 | -9.86%
16 | O=S(=O)(c1ccccc1)N1CCCCN2[C@H](CO)[C@H](c3ccc(C#CC4CCCC4)cc3)[C@@H]2C1 | -7.42%
17 | CS(=O)(=O)N1[C@@H]2Cn3c(ccc(C4=CCCCC4)c3=O)[C@H]1[C@@H](C(=O)N1CCOCC1)[C@@H]2CO | -13.1%
18 | CO[C@@H]1CN(C)C(=O)c2cc(NC(C)=O)ccc2OC[C@H](C)N(Cc2ccccc2C(=O)O)C[C@@H]1C | -1.33%
19 | COc1ccc(CN(C)C[C@@H]2Oc3ccc(NC(=O)Nc4ccc(F)cc4)cc3C(=O)N([C@@H](C)CO)C[C@H]2C)cc1 | -1.07%
20 | COc1ccc(S(=O)(=O)Nc2ccc3c(c2)[C@@H]2C[C@H](CC(=O)NCC4CC4)O[C@H](CO)[C@@H]2O3)cc1 | 0.179%
21 | Cc1cc(C(=O)Nc2cccc3c2O[C@H](CN(C)Cc2ccc(C(F)(F)F)cc2)[C@@H](C)CN([C@H](C)CO)C3=O)n(C)n1 | -0.835%
22 | C[C@@H]1CCCCO[C@@H](CN(C)S(C)(=O)=O)[C@H](C)CN([C@H](C)CO)C(=O)c2cc(NC(=O)Nc3ccc4c(c3)OCO4)ccc2O1 | 4.79%
23 | CN(C)c1ccc2c(c1)[C@H]1C[C@H](CC(=O)NCCN3CCCCC3)O[C@@H](CO)[C@H]1O2 | 0.661%
24 | O=C(C[C@@H]1C[C@H]2c3cc(NC(=O)CC4CC4)ccc3O[C@H]2[C@@H](CO)O1)NCc1ccc(Cl)cc1 | -16.4%
25 | COc1ccc(CN(C)C[C@@H]2Oc3ccc(NC(=O)Nc4ccc5c(c4)OCO5)cc3C(=O)N([C@@H](C)CO)C[C@H]2C)cc1 | -2.31%
26 | COc1ccc(CN(C)C[C@@H]2Oc3ccc(NC(=O)Nc4ccc(OC)cc4)cc3C(=O)N([C@@H](C)CO)C[C@H]2C)cc1 | -9.24%
27 | CN(C)CC(=O)Nc1ccc2c(c1)[C@@H]1C[C@H](CC(=O)NC3CCCCC3)O[C@@H](CO)[C@@H]1O2 | -8.2%
28 | CO[C@@H]1CN(C)C(=O)c2ccc(NC(C)=O)cc2OC[C@@H](C)N(C(=O)c2ccccn2)C[C@H]1C | -8.93% [at 46 µM]
29 | CN(C)c1ccc2c(c1)[C@@H]1C[C@H](CC(=O)NCCN3CCCCC3)O[C@H](CO)[C@@H]1O2 | -7.07%
